Laboratory results taken from ChEMBL document CHEMBL4834419 (J Med Chem, 2021).

Experiments:
[1] = molecular target: T1, Retinoic acid receptor RXR-alpha (Homo sapiens, UniProt P19793); assay: Agonist activity at human RXRalpha transfected in human HEK293T cells co-expressing pFR/pRL-Luc incubated for 14 to 16 hrs by hybrid reporter gene assay; type: cell-based
T1 sequence (P19793 whole entry): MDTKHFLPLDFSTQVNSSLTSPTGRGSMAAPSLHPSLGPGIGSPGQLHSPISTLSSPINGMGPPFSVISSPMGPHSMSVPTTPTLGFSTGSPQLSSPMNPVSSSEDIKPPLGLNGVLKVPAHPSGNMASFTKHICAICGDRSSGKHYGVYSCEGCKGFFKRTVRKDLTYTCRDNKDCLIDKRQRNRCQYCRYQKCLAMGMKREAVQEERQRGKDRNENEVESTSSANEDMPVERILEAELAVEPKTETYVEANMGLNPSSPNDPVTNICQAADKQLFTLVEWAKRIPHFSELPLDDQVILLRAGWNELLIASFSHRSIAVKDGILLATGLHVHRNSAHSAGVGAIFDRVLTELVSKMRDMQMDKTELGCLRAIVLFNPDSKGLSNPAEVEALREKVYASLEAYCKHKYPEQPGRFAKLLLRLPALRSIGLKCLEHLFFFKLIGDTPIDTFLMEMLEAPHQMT

[2] = molecular target: T2, Retinoic acid receptor RXR-beta (Homo sapiens, UniProt P28702); assay: Agonist activity at human RXRbeta transfected in human HEK293T cells co-expressing pFR/pRL-Luc incubated for 14 to 16 hrs by hybrid reporter gene assay; type: cell-based
T2 sequence (P28702 whole entry): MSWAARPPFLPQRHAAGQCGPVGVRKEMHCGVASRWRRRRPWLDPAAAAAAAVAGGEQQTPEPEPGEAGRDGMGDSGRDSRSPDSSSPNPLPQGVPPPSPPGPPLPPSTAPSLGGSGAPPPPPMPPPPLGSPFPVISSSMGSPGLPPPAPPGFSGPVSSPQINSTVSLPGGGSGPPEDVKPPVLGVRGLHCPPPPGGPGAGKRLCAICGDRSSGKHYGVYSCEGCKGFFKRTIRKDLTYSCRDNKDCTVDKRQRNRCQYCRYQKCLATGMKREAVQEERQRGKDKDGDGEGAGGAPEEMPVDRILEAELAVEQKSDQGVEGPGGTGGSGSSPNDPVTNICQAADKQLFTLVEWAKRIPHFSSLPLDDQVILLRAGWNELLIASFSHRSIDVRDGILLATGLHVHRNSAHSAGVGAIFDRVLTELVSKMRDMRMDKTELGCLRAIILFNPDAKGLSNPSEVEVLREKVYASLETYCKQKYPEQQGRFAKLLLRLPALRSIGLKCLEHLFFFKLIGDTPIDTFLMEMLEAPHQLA

[3] = molecular target: T3, Retinoic acid receptor RXR-gamma (Homo sapiens, UniProt P48443); assay: Agonist activity at human RXRgamma transfected in human HEK293T cells co-expressing pFR/pRL-Luc incubated for 14 to 16 hrs by hybrid reporter gene assay; type: cell-based
T3 sequence (P48443 whole entry): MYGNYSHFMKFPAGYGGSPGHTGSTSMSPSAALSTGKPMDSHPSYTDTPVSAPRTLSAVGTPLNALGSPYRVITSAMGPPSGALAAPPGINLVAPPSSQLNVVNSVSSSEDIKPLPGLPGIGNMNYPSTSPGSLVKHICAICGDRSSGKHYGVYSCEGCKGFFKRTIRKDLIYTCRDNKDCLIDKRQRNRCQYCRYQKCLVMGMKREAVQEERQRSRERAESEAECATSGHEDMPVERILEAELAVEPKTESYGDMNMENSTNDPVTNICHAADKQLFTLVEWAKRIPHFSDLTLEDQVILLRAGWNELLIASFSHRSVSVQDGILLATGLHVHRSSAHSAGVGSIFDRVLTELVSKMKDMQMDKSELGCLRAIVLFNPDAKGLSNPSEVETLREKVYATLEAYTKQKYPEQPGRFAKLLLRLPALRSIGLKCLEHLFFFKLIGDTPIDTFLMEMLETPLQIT

[4] = molecular target: T4, Peroxisome proliferator-activated receptor gamma (Homo sapiens) (UniProt P37231); assay: Agonist activity against human PPARgamma in human HEK293T cells co-expressing pFR/pRL-Luc assessed as receptor activation at 10 uM incubated for 14 to 16 hrs by hybrid reporter gene assay relative to bexarotene; type: cell-based; conditions: filed as agonist, time 14-16 hrs
T4 sequence (whole entry): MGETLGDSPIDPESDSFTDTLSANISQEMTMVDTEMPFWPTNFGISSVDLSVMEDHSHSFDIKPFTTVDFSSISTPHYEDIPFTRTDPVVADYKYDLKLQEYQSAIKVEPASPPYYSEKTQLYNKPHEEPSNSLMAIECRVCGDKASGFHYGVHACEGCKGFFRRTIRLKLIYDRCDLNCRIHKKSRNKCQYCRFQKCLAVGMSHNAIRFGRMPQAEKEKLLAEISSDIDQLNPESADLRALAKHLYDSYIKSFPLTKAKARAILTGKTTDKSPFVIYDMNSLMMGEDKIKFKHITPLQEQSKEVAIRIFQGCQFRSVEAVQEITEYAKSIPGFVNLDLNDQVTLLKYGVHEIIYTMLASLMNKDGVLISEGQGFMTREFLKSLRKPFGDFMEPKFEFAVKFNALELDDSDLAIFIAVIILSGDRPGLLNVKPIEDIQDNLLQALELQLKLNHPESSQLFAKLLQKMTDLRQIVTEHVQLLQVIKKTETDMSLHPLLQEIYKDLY
How it was run: (§1)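 Gal4 hybrid reporter assay in HEK293T cells, seeded 24 h before transfection (Lipofectamine LTX, Opti-MEM) with pFR-Luc, pRL-SV40 and pFA-CMV plasmid carrying the hinge region and LBD of the human receptor. After 5 h, compound added in 0.1% DMSO, with 0.1% DMSO alone as untreated control. Dual-Glo luciferase read after 14−16 h; firefly/renilla normalized; duplicates, ≥2 independent experiments.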

[5] = molecular target: T5, Retinoic acid receptor RXR-gamma (Homo sapiens) (UniProt P48443); assay: Agonist activity against human RXRgamma in human HEK293T cells co-expressing pFR/pRL-Luc assessed as receptor activation at 10 uM incubated for 14 to 16 hrs by hybrid reporter gene assay relative to bexarotene; type: cell-based; conditions: filed as agonist, time 14-16 hrs; how it was run: as §1
T5 sequence (whole entry): T3 sequence (P48443 whole entry)

[6] = Half life in mouse at 10 mg/kg, po; type: ADME, organism-based; conditions: in vivo
How it was run: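 Mice, n = 3, received a single oral dose of 10 mg/kg in water with 1% hydroxypropyl methylcellulose/Tween 80 (99:1). Tail-vein blood was drawn at 30 and 60 min and tissue collected at 3 h. Compound was quantified by LC−MS and PK derived by noncompartmental analysis.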

O=C(O)CCCc1cc(-c2cc(Cl)cc(Cl)c2)n(-c2ccccc2)n1
EC50 [1]: 250 nM
EC50 [2]: 350 nM
EC50 [3]: 1600 nM
Activity [4]: 2%
Activity [5]: 27%
half-life [6]: > 3 h
